Hits are enriched below; roughly 2.1% of the tested compounds scored in any of these assays.
AF4-AF9 inh – MLL-AF4/AF9 protein interaction inhibition | P42568 | AlphaScreen, biotin-AF4 peptide binding to FLAG-AF9 | inhibition, % at 10 µM | hit rate 0.47% among 350,000;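 active = every replicate reaching a set inhibition limit, whatever the replicate mean, cut at about 25% in these data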;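 note: 0% = plate neutral control median and 100% = total signal loss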
ERp5 inh – inhibitors of human ERp5. Q15084. inhibition, % at 9.99 µM. ERp5 insulin aggregation, absorbance 650 nm, 90 min. hit rate 0.05% among 350,000;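 active = mean replicate inhibition above about 25%, with every replicate also reaching it, limit read from the data, passing the limit was not always enough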
Target sequence (Q15084 whole entry, looked up): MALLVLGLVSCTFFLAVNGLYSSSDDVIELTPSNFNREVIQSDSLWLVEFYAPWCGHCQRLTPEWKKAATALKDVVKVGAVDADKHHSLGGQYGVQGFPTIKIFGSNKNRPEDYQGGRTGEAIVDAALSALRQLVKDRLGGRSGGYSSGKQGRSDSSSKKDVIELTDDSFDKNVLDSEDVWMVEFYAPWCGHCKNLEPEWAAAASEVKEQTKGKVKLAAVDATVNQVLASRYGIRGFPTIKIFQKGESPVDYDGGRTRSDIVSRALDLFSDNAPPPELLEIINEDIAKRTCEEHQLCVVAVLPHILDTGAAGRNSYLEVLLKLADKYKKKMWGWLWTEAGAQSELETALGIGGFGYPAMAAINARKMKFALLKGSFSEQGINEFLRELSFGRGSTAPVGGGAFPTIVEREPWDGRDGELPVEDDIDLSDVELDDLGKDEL
FGF22 binding – FGF22 (human) thermal shift binding; activity (Tm shift, normalised), % at 9.99 µM; recombinant FGF22 thermal shift, SYPRO orange fluorescence; percent of sucrose octasulfate shift, DMSO zero; hit rate 1.5% among 340,000; Q9HCT0; AID 651658;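 active = mean Tm shift, scaled 0 neutral to 100 positive control, at about 1.3% or above, every replicate too, limit read from the data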
ARNT-TACC3 inh – ARNT/TACC3 interaction disruption; AlphaScreen His-ARNT PAS-B/GST-TACC3 binding, luminescence; TACC3 fragment carries E629A point mutation; Q9Y6A5; inhibition, % at 9.99 µM; hit rate 0.66% among 390,000;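 active = mean inhibition of replicates at least 50% and at least half of replicates each reaching 50%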;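 note: 0% = complete ARNT plus TACC3 wells and 100% = ARNT alone without TACC3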
FN deposition inh – fibronectin deposition inhibition. AH1F fibroblasts, Alexa488-fibronectin deposition fluorescence, overnight. inhibition, % at 12.6 µM. hit rate 0.086% among 350,000. AID 743247;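 active = mean inhibition across replicates of 30% or more, regardless of how many single replicates reach that level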;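 note: positive control wells lacked labelled fibronectin entirely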
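Assay system: AH1F fibroblast monolayer, labelled fibronectin deposition. Amount: 10000 cells per well. Also added: labelled fibronectin 24 nM. Compound: single-point pinned compound. Incubation: cell attachment 1 h, compound and FN exposure overnight. Detection: fluorescence after three HBSS washes, excitation 485 nm, emission 525 nm. Read-out: inhibition of fibronectin deposition signal.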
PDI turbidity – blocks human protein disulfide isomerase activity; inhibition, % at 10 µM; PDI insulin aggregation turbidity, A650, 90 min; hit rate 0.052% among 350,000;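 active = mean inhibition across replicates of 30% or more, whatever share of single replicates reach that level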
ARNT Alpha ctr-1 – interferes with AlphaScreen signal, flagging false ARNT-TACC3 hits; His-ARNT PASB-GST AlphaScreen artifact counter-screen, luminescence; hit rate 50% among 1,200; shares compounds with ARNT-TACC3 inh; AID 651705; AC50, µM (top dose mostly 68 µM), for the others: at the highest dose activity change, negative = signal decrease;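 active = every separate test run was called active for a drop in luminescence, with AC50 within twice the top valid dose, actives reach about 71 µM in these data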
ARNT Alpha ctr-2 – AlphaScreen artifact flagged for ARNT-TACC3 inhibitors; AC50, µM; hit rate 70% among 45; Dual-tagged His-ARNT PASB-GST AlphaScreen artifact counter-screen; shares compounds with ARNT-TACC3 inh;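 active = luminescence drop, with half-maximal potency fitted within twice the sample's top valid dose, cut at about 70 µM in these data; inactive = the rest, including signal moving the wrong way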
Numbers without * were called inactive; ? = inconclusive; / = no result given; [ ] = remark or other dose.

SMILES	AF4-AF9 inh	ERp5 inh	FGF22 binding	ARNT-TACC3 inh	FN deposition inh	PDI turbidity	ARNT Alpha ctr-1	others
COC(=O)C[C@H]1C[C@H]2c3cc(N(C)C)ccc3O[C@H]2[C@H](CO)O1	-0.4	-1.7	-0.9	34.1	-1.6	/	/
COc1ccc(CN(C)C[C@H]2Oc3ccc(NC(=O)Cn4cnnn4)cc3C(=O)N([C@@H](C)CO)C[C@H]2C)cc1	2.0	-2.3	0.0	13.9	/	/	/
CN(CCc1ccccc1)C(=O)c1ccc(NC(=O)Cc2ccc(NC(=O)C3CCN(C(=O)C4CC4)CC3)cc2)cc1	?	4.8	-0.6	43.2	2.5	0.8	/
O=C(C[C@H]1CC[C@H]2[C@@H](COC[C@H](O)CN2Cc2cccc(-c3ccncc3)c2)O1)N1CCCCC1	2.2	-16.3	-0.3	4.5	-5.6	/	/
COc1cccc(C(=O)Nc2nnc(-c3cccs3)o2)c1	45.0*	-3.2	-0.1	51.8*	2.6	9.3	66.5µM*
C/C(=N\NC(=O)c1cc(Br)ccc1O)c1ccccn1	3.8	-3.0	-0.1	-22.1	-9.6	3.1	/
COc1ccc2c3c([nH]c2c1)[C@@H](CO)N(C(=O)c1ccncc1)CC31CCN(Cc2cccnc2)CC1	3.0	0.7	-0.1	/	/	/	/
O=C(NC1Cc2ccccc2C1)[C@H]1[C@H](CO)[C@H]2Cn3c(cccc3=O)[C@@H]1N2Cc1ccccc1F	0.0	3.4	-0.1	/	/	/	/
O=C(NCc1ccccn1)Nc1cc(Cl)ccc1Cl	-0.9	3.3	-0.1	18.2	/	13.8	/
c1ccc(-c2nnc(-c3ccccn3)nc2NCC2CCOCC2)cc1	/	/	/	/	/	/	1.13µM*
O=C(Nc1ccc2nc(-c3ccccn3)[nH]c2c1)C1CCCCC1	/	/	/	59.5*	-4.8	7.7	-7.4%
COc1cc(CNCc2ccccn2)ccc1OCc1c(Cl)cccc1Cl	?	?	0.2	56.4*	/	4.2	-35.8%
COc1cc(OC)c2c(-c3ccccc3)cc(=O)oc2c1C(CCN1CCCCC1)c1ccc(N(C)C)cc1 (stereo not given)	/	/	/	44.3*	/	3.0	12.4µM*
C[C@@H]1CN([C@@H](C)CO)C(=O)c2cc(NC(=O)c3ccncc3)ccc2O[C@@H](C)CCCCO[C@H]1CN(C)C(=O)Nc1ccc(F)cc1	0.5	7.2	0.1	2.5	6.5	/	/
COc1ccc(C2C(C#N)=C(N)Oc3c2ccc2cccnc32)cc1OC (stereo not given)	?	12.9	0.0	61.8*	-0.8	-5.8	-26.2%
CCN(C[C@H]1N[C@H](CO)[C@@H]1c1ccc(-c2cccc(F)c2)cc1)C(=O)COC	0.8	-2.7	0.3	-4.5	-8.6	/	/
O=C(Nc1nc(-c2ccccn2)cs1)C1CCCC1	0.7	0.2	0.1	58.5*	7.3	6.7	-15.5%
C[C@@H]1CN([C@@H](C)CO)C(=O)c2cccc(NC(=O)C3CCOCC3)c2O[C@H]1CN(C)C(=O)Nc1ccc(C(F)(F)F)cc1	-4.4	-2.6	-0.6	-6.7	-2.3	/	/
O=C(C[C@@H]1CC[C@@H](NC(=O)c2ccccc2)[C@H](CO)O1)Nc1ccc(-c2ccccc2)cc1	-0.1	-0.7	0.2	53.5*	-20.9	/	-8.4%[42 µM]
O=C(NCCCCO)c1cc(-c2ccccc2)on1	/	/	/	/	/	/	-4.7%[38 µM]
COc1ccccc1NC(=O)CSc1ccc(-c2ccccn2)nn1	-3.8	0.4	-0.1	55.0*	-2.3	-2.0	14.2µM*
CCn1ccnc1CN(C)Cc1cn(C)nc1-c1ccccc1F	1.2	-2.6	0.0	/	-8.3	13.5	/
Cn1cccc1C(=O)Nc1nc(-c2ccccn2)cs1	/	/	/	62.9*	/	2.5	20.1µM*
COc1ccc(O)c(/C=N\NC(=O)CCn2nnc3ccccc32)c1	/	/	/	50.6*	/	-5.7	-8.0%

Compound activity as filed in PubChem.
